Eleven molecules from ChEMBL document CHEMBL3045292, “Synthesis and herbicidal activity of 2-(7-fluoro-3-oxo- 3,4-dihydro-2H-benzo[b][1,4]oxazin-6-yl)isoindoline-1,3-diones” (J Agric Food Chem, 2005) can be followed below.

For assay [1], the system named is Chenopodium album. As to the kind of experiment: Herbicidal activity against fat hen Chenopodium album assessed as weed growth inhibition at 75 g/ha pre-emergence treatment […]. Type of assay: functional. To be noted: read-out: GI. Summed up: (§1)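 Pot-grown plants in the greenhouse, in clay soil (pH 6.5, 1.6% organic matter, 37.3% clay, CEC 12.1 cmol/kg). Compound was made up as a 100 g/L emulsified concentrate (DMF, Tween-80), diluted in water and sprayed at 75 g ai/ha. Pre-emergence spraying was 24 h after sowing; post-emergence at two-leaf (dicots) or one-leaf (monocots) stage. Untreated and DMF controls. Percent growth inhibition scored visually 15 days post-treatment.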

The subject of assay [2] is Chenopodium album. As to the kind of experiment: Herbicidal activity against fat hen Chenopodium album assessed as weed growth inhibition at 75 g/ha post-emergence treatment […]. To be noted: read-out: GI. The class given is functional. Summed up:
as §1

Assay [3] deals with Amaranthus blitum. The experiment in a line: Herbicidal activity against Amaranthus blitum assessed as weed growth inhibition at 75 g/ha post-emergence treatment […]. Type of assay: functional. To be noted: read-out: GI. The gist of the method: as §1
For assay [4], the system named is Amaranthus blitum. As to the kind of experiment: Herbicidal activity against Amaranthus blitum assessed as weed growth inhibition at 75 g/ha pre-emergence treatment […]. Type of assay: functional. To be noted: read-out: GI. Summed up: as §1
The subject of assay [5] is Setaria viridis. As to the kind of experiment: Herbicidal activity against Setaria viridis (green foxtail) assessed as weed growth inhibition at 75 g/ha post-emergence treatment […]. To be noted: read-out: GI. Type of assay: functional. The gist of the method:
as §1

Assay [6] concerns Setaria viridis. The experiment in a line: Herbicidal activity against Setaria viridis (green foxtail) assessed as weed growth inhibition at 75 g/ha pre-emergence treatment […]. Type of assay: functional. To be noted: read-out: GI. The gist of the method:
as §1

The subject of assay [7] is Digitaria sanguinalis. As to the kind of experiment: Herbicidal activity against crabgrass Digitaria sanguinalis(hairy crabgrass) assessed as weed growth inhibition at post-emergence treatment […]. Type of assay: functional, organism-based. The gist of the method: as §1
The subject of assay [8] is Digitaria sanguinalis. The experiment in a line: Herbicidal activity against crabgrass Digitaria sanguinalis(hairy crabgrass) assessed as weed growth inhibition at 75 g/ha post-emergence treatment […]. Type of assay: functional. To be noted: read-out: GI. The gist of the method:
as §1

Assay [9] deals with Echinochloa crus-galli. The experiment in a line: Herbicidal activity against Echinochloa crus-galli (barnyard grass) (barnyard grass) assessed as weed growth inhibition at 75 g/ha post-emergence treatment […]. The following applies: read-out: GI. The class given is functional. Summed up:
as §1

In assay [10] the test system is Abutilon theophrasti. The experiment in a line: Herbicidal activity against Abutilon theophrasti (velvetleaf) assessed as weed growth inhibition at 75 g/ha pre-emergence treatment […]. The class given is functional. The following applies: read-out: GI. The gist of the method: as §1
For assay [11], the system named is Abutilon theophrasti. As to the kind of experiment: Herbicidal activity against Abutilon theophrasti (velvetleaf) assessed as weed growth inhibition at post-emergence treatment […]. The class given is functional, organism-based. The gist of the method: as §1
The test system of assay [12] is Echinochloa crus-galli. As to the kind of experiment: Herbicidal activity against Echinochloa crus-galli (barnyard grass) (barnyard grass) assessed as weed growth inhibition at 75 g/ha pre-emergence treatment […]. To be noted: read-out: GI. The class given is functional. The gist of the method: as §1
The test system of assay [13] is Digitaria sanguinalis. As to the kind of experiment: Herbicidal activity against crabgrass Digitaria sanguinalis(hairy crabgrass) assessed as weed growth inhibition at 75 g/ha pre-emergence treatment […]. Type of assay: functional. The following applies: read-out: GI. The gist of the method: as §1
The test system of assay [14] is Abutilon theophrasti. As to the kind of experiment: Herbicidal activity against Abutilon theophrasti (velvetleaf) assessed as weed growth inhibition at 75 g/ha post-emergence treatment […]. Type of assay: functional. The following applies: read-out: GI. Summed up: as §1

Each structure is given as a SMILES string.

Turning to `C#CCN1C(=O)C(C)Oc2cc(F)c(N3C(=O)c4ccc(C)cc4C3=O)cc21` (centres undefined), the inhibition of growth at 75 g/ha was greater than 80% in the assay with Chenopodium album [1]; greater than 80% in the assay on Chenopodium album [2]; greater than 80% in the assay with Amaranthus blitum [3]; greater than 80% with Amaranthus blitum [4]; less than 50% with Setaria viridis [5]; less than 50% with Setaria viridis [6]. The inhibition of growth at 75 g/ha with Digitaria sanguinalis [8] is less than 50%; in the assay on Echinochloa crus-galli [9], less than 50%; in the assay with Abutilon theophrasti [10] it was greater than 80%; with Echinochloa crus-galli [12], less than 50%; in the assay on Digitaria sanguinalis [13], less than 50%; with Abutilon theophrasti [14] it was greater than 80%. The IC50 worked out at 393 g/ha in the assay on Digitaria sanguinalis [7] and 18 g/ha in the assay with Abutilon theophrasti [11].

Regarding `CC1Oc2cc(F)c(N3C(=O)c4cccc(F)c4C3=O)cc2N(CC#CI)C1=O` (centres undefined), the inhibition of growth at 75 g/ha is greater than 80% in the assay with Chenopodium album [1]; greater than 80% in the assay on Chenopodium album [2]; greater than 80% in the assay on Amaranthus blitum [3]; greater than 80% in the assay on Amaranthus blitum [4]; less than 50% in the assay with Setaria viridis [5]; less than 50% in the assay on Setaria viridis [6]. The inhibition of growth at 75 g/ha in the assay on Digitaria sanguinalis [8] was less than 50%; with Echinochloa crus-galli [9] it was less than 50%; in the assay on Abutilon theophrasti [10], greater than 80%; with Echinochloa crus-galli [12], less than 50%; in the assay on Digitaria sanguinalis [13], less than 50%; with Abutilon theophrasti [14] it was greater than 80%. Further, the IC50 with Digitaria sanguinalis [7] was found to be 238 g/ha; in the assay with Abutilon theophrasti [11], 7.5 g/ha.

Consider `C#CCN1C(=O)COc2cc(F)c(N3C(=O)c4ccccc4C3=O)cc21`, for which the inhibition of growth at 75 g/ha was greater than 80% with Chenopodium album [1]; greater than 80% with Chenopodium album [2]; greater than 80% with Amaranthus blitum [3]; greater than 80% in the assay with Amaranthus blitum [4]; greater than 80% in the assay with Setaria viridis [5]; less than 50% in the assay with Setaria viridis [6]. Also, the inhibition of growth at 75 g/ha in the assay with Digitaria sanguinalis [8] was greater than 80%; in the assay with Echinochloa crus-galli [9] it was greater than 80%; in the assay with Abutilon theophrasti [10] it was greater than 80%; in the assay on Echinochloa crus-galli [12], less than 50%; in the assay with Digitaria sanguinalis [13], greater than 80%; with Abutilon theophrasti [14], greater than 80%. The IC50 was determined as 17 g/ha in the assay on Digitaria sanguinalis [7] and 7.5 g/ha in the assay on Abutilon theophrasti [11].

Consider `C#CCN1C(=O)COc2cc(F)c(N3C(=O)c4cccc([N+](=O)[O-])c4C3=O)cc21`, for which the inhibition of growth at 75 g/ha with Chenopodium album [1], in the assay on Chenopodium album [2], in the assay with Amaranthus blitum [3], with Amaranthus blitum [4], in the assay with Setaria viridis [5] and in the assay with Setaria viridis [6] was less than 50% in each case. The inhibition of growth at 75 g/ha in the assay with Digitaria sanguinalis [8], in the assay on Echinochloa crus-galli [9], in the assay on Abutilon theophrasti [10], in the assay on Echinochloa crus-galli [12], with Digitaria sanguinalis [13] and in the assay with Abutilon theophrasti [14] was less than 50% each time. The IC50 in the assay on Digitaria sanguinalis [7] was 210 g/ha; in the assay with Abutilon theophrasti [11] it was 300 g/ha.

Consider `C#CCN1C(=O)COc2cc(F)c(N3C(=O)c4ccc(C)cc4C3=O)cc21`, for which the inhibition of growth at 75 g/ha was less than 50% in the assay with Chenopodium album [1]; greater than 80% with Chenopodium album [2]; greater than 80% in the assay with Amaranthus blitum [3]; less than 50% in the assay with Amaranthus blitum [4]; less than 50% in the assay with Setaria viridis [5]; less than 50% in the assay on Setaria viridis [6]. For the same molecule, the inhibition of growth at 75 g/ha with Digitaria sanguinalis [8] is greater than 80%; in the assay with Echinochloa crus-galli [9], 50%; in the assay on Abutilon theophrasti [10], less than 50%; in the assay with Echinochloa crus-galli [12], less than 50%; in the assay with Digitaria sanguinalis [13], less than 50%; in the assay on Abutilon theophrasti [14], greater than 80%. Also, the values for the IC50 with Digitaria sanguinalis [7] and in the assay with Abutilon theophrasti [11] were 31 g/ha and 28 g/ha, respectively.

Take `O=C1COc2cc(F)c(N3C(=O)c4cccc(F)c4C3=O)cc2N1CC#CI`: the inhibition of growth at 75 g/ha in the assay on Chenopodium album [1] is greater than 80%; with Chenopodium album [2] it was greater than 80%; in the assay on Amaranthus blitum [3], greater than 80%; in the assay on Amaranthus blitum [4], greater than 80%; in the assay on Setaria viridis [5], greater than 80%; in the assay on Setaria viridis [6] it was less than 50%. Also, the inhibition of growth at 75 g/ha in the assay on Digitaria sanguinalis [8] was greater than 80%; in the assay with Echinochloa crus-galli [9], greater than 80%; in the assay on Abutilon theophrasti [10], greater than 80%; in the assay with Echinochloa crus-galli [12], less than 50%; in the assay with Digitaria sanguinalis [13], less than 50%; with Abutilon theophrasti [14] it was greater than 80%. The IC50 with Digitaria sanguinalis [7] worked out at 40 g/ha; in the assay with Abutilon theophrasti [11], 7.2 g/ha.

`O=C1COc2cc(F)c(N3C(=O)C4=C(CCCC4)C3=O)cc2N1CC#CI`: the inhibition of growth at 75 g/ha in the assay on Chenopodium album [1], in the assay on Chenopodium album [2], with Amaranthus blitum [3], with Amaranthus blitum [4], in the assay on Setaria viridis [5] and with Setaria viridis [6] was greater than 80% in each case. Besides, the inhibition of growth at 75 g/ha in the assay on Digitaria sanguinalis [8], with Echinochloa crus-galli [9], with Abutilon theophrasti [10], in the assay on Echinochloa crus-galli [12], in the assay on Digitaria sanguinalis [13] and in the assay with Abutilon theophrasti [14] was greater than 80% each time. Moreover, the IC50 in the assay with Digitaria sanguinalis [7] worked out at 3.8 g/ha; in the assay on Abutilon theophrasti [11] it was 2.3 g/ha.

Regarding `CC1Oc2cc(F)c(N3C(=O)c4ccccc4C3=O)cc2N(CC#CI)C1=O` (centres undefined), the inhibition of growth at 75 g/ha is greater than 80% in the assay on Chenopodium album [1]; greater than 80% in the assay on Chenopodium album [2]; greater than 80% with Amaranthus blitum [3]; greater than 80% with Amaranthus blitum [4]; less than 50% in the assay with Setaria viridis [5]; greater than 80% with Setaria viridis [6]. Further, the inhibition of growth at 75 g/ha in the assay on Digitaria sanguinalis [8] is 50%; with Echinochloa crus-galli [9], less than 50%; in the assay on Abutilon theophrasti [10] it was greater than 80%; in the assay with Echinochloa crus-galli [12] it was greater than 80%; with Digitaria sanguinalis [13] it was greater than 80%; in the assay on Abutilon theophrasti [14], greater than 80%. Also, the IC50 with Digitaria sanguinalis [7] is 60 g/ha; in the assay with Abutilon theophrasti [11], 7.4 g/ha.

As for `C#CCN1C(=O)COc2cc(F)c(N3C(=O)c4cccc(F)c4C3=O)cc21`, the inhibition of growth at 75 g/ha in the assay on Chenopodium album [1], in the assay on Chenopodium album [2], with Amaranthus blitum [3], with Amaranthus blitum [4], in the assay with Setaria viridis [5] and with Setaria viridis [6] was greater than 80% throughout. The inhibition of growth at 75 g/ha with Digitaria sanguinalis [8], in the assay on Echinochloa crus-galli [9], with Abutilon theophrasti [10], in the assay on Echinochloa crus-galli [12], with Digitaria sanguinalis [13] and in the assay with Abutilon theophrasti [14] was greater than 80% throughout. Moreover, the IC50 is 20 g/ha in the assay with Digitaria sanguinalis [7] and 23 g/ha in the assay on Abutilon theophrasti [11].

With `C#CCN1C(=O)C(C)Oc2cc(F)c(N3C(=O)c4cccc(F)c4C3=O)cc21` (centres undefined), the inhibition of growth at 75 g/ha in the assay with Chenopodium album [1], in the assay with Chenopodium album [2], with Amaranthus blitum [3], in the assay with Amaranthus blitum [4], with Setaria viridis [5] and with Setaria viridis [6] was greater than 80% throughout. For the same molecule, the inhibition of growth at 75 g/ha in the assay on Digitaria sanguinalis [8], in the assay with Echinochloa crus-galli [9], in the assay on Abutilon theophrasti [10], in the assay on Echinochloa crus-galli [12], in the assay on Digitaria sanguinalis [13] and in the assay on Abutilon theophrasti [14] was greater than 80% in each case. Besides, the IC50 was 42 g/ha in the assay with Digitaria sanguinalis [7] and 7.7 g/ha with Abutilon theophrasti [11].

For `N#CCN1C(=O)COc2cc(F)c(N3C(=O)c4ccccc4C3=O)cc21`, the inhibition of growth at 75 g/ha with Chenopodium album [1], in the assay on Chenopodium album [2], with Amaranthus blitum [3], with Amaranthus blitum [4], in the assay with Setaria viridis [5] and with Setaria viridis [6] was less than 50% in each case. For the same molecule, the inhibition of growth at 75 g/ha was 50% in the assay on Digitaria sanguinalis [8]; less than 50% with Echinochloa crus-galli [9]; less than 50% in the assay with Abutilon theophrasti [10]; less than 50% in the assay on Echinochloa crus-galli [12]; less than 50% with Digitaria sanguinalis [13]; less than 50% in the assay with Abutilon theophrasti [14]. Further, the IC50 in the assay with Digitaria sanguinalis [7] came out at 57 g/ha; with Abutilon theophrasti [11], 92 g/ha.
